We go through 22 compounds from ChEMBL document CHEMBL4425104, “Structure-Based Design of Potent Nicotinamide Phosphoribosyltransferase Inhibitors with Promising in Vitro and in Vivo Antitumor Activities” (J Med Chem, 2016).

One assay deals with HeLa. Briefly: Cytotoxicity against human HeLa cells assessed as cell growth inhibition after 72 hrs by CCK-8 assay. The format is functional. Put shortly: (§1)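 HeLa, MCF7, H1975, U937 and MDA-MB-231 kept in RPMI or DMEM with 10% FBS and 1% pen/strep at 37 °C, 5% CO2. Seeded at 400-800 cells/well in 384-well format, exposed to a concentration series or solvent control for 72 h. CCK-8 added, absorbance read at 450 nm, IC50 fitted from dose-response curves.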
Background: Tetrazolium assays rely on reduction of a dye to a coloured formazan, in cell work by metabolically active cells.

In the next assay the test system is U-937. The assay can be described thus: Cytotoxicity against human U937 cells assessed as cell growth inhibition after 72 hrs by CCK-8 assay. The format is functional. The note with it: U-937, 72 h. The method in brief:
as §1

The target in assay [1] is Nicotinamide phosphoribosyltransferase (Homo sapiens, UniProt P43490). Briefly: Inhibition of recombinant NAMPT (unknown origin) using nicotinamide as substrate measured every 5 mins for 30 mins in presence of recombinant NMNAT1.
Nicotinamide phosphoribosyltransferase, sequence (P43490 whole entry): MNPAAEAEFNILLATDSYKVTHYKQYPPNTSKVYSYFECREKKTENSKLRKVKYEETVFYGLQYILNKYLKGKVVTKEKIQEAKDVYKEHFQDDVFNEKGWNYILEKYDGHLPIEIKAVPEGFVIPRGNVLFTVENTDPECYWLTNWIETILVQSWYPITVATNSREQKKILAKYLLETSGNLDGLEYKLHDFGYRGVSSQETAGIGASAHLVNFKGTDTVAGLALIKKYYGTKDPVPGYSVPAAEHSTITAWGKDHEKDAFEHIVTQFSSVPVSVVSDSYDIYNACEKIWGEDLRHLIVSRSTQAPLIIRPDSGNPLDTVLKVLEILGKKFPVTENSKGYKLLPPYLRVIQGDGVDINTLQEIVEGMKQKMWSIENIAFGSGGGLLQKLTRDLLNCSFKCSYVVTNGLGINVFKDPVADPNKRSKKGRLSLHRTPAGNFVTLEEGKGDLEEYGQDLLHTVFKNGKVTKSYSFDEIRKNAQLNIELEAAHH
A further assay concerns MCF7. The assay can be described thus: Cytotoxicity against human MCF7 cells assessed as cell growth inhibition after 72 hrs by CCK-8 assay. Type of assay: functional. The note with it: MCF7, 72 h. Put shortly:
as §1

The subject of a further assay is NCI-H1975. Briefly: Cytotoxicity against human NCI-H1975 cells assessed as cell growth inhibition after 72 hrs by CCK-8 assay. The note with it: NCI-H1975, 72 h. Type of assay: functional. The method in brief:
as §1

For another assay, the system named is MDA-MB-231. Briefly: Cytotoxicity against human MDA-MB-231 cells assessed as cell growth inhibition after 72 hrs by CCK-8 assay. The format is functional. The note with it: MDA-MB-231, 72 h. Put shortly:
as §1

For `CCN(CCc1c[nH]c2ccccc12)Cc1ccc(CCCNC(=O)/C=C/c2cccnc2)cc1`, the 50% growth inhibitory concentration (GI50) (usually the concentration that inhibits growth by half) with HeLa is 200 nM; in the assay on U-937, 48.3 nM; in the assay on MCF7, 41 nM; in the assay on NCI-H1975 it was 314 nM; in the assay on MDA-MB-231, 76.4 nM. The IC50 (as a rule, the concentration that gives 50% inhibition) in assay [1] was 873 nM.
On to `CC(C)N(Cc1ccccc1)Cc1ccc(CCCCCNC(=O)/C=C/c2cccnc2)cc1`, for which the 50% growth inhibitory concentration (GI50) came to 40.1 nM with HeLa; 11.1 nM in the assay with U-937; 6.37 nM in the assay on MCF7; 49 nM in the assay with NCI-H1975; 12.6 nM in the assay on MDA-MB-231. Also, the concentration for half-maximal inhibition (IC50) in assay [1] worked out at 82.5 nM.
As to `CC(C)N(CCc1c[nH]c2ccccc12)Cc1ccc(CCCCCCCNC(=O)/C=C/c2cccnc2)cc1`, the GI50 in the assay on HeLa stood at 2.64 nM; with U-937 it was 0.75 nM; with MCF7, 0.74 nM; in the assay on NCI-H1975, 4.2 nM; in the assay with MDA-MB-231 it was 0.84 nM. In addition, the IC50 in assay [1] was 52.7 nM.
As to `CC(C)N(CCc1ccc(C(F)(F)F)cc1)Cc1ccc(CCCCCNC(=O)/C=C/c2cccnc2)cc1`, the GI50 in the assay on HeLa came out at 8.98 nM; in the assay with U-937, 1.57 nM; with MCF7, 1.6 nM; in the assay with NCI-H1975 it was 9.54 nM; in the assay with MDA-MB-231 it was 2.4 nM. The IC50 in assay [1] was 362 nM.
For `Cc1ccc(CCN(Cc2ccc(CCCCCNC(=O)/C=C/c3cccnc3)cc2)C(C)C)cc1`, the GI50 came out at 26.6 nM in the assay on HeLa; 8.73 nM in the assay with U-937; 5.53 nM in the assay on MCF7; 39.2 nM in the assay on NCI-H1975; 7.19 nM in the assay with MDA-MB-231. Besides, in assay [1], the IC50 is 99.6 nM.
Consider `CC(C)N(CCc1c[nH]c2ccccc12)Cc1ccc(CCCCCNC(=O)/C=C/c2cccnc2)cc1`, for which the GI50 is 3.23 nM with HeLa; 0.61 nM in the assay on U-937; 0.63 nM in the assay with MCF7; 4.2 nM in the assay on NCI-H1975; 0.89 nM in the assay with MDA-MB-231. The 50% inhibitory concentration (IC50) in assay [1] is 66.9 nM.
In the case of `O=C(/C=C/c1cccnc1)NCCCc1ccc(CN(CCc2c[nH]c3ccccc23)Cc2ccccc2)cc1`, the 50% growth inhibitory concentration (GI50) in the assay on HeLa was determined as 379 nM; in the assay on U-937, 85.2 nM; in the assay with MCF7, 101 nM; with NCI-H1975 it was 514 nM; in the assay on MDA-MB-231 it was 269 nM. Besides, the half-inhibitory concentration (IC50) in assay [1] was 1000 nM.
For `CC(C)N(CCc1c[nH]c2ccccc12)Cc1ccc(CCCNC(=O)/C=C/c2cccnc2)cc1`, the concentration for 50% growth inhibition (GI50) amounted to 90.7 nM in the assay on HeLa; 24.2 nM with U-937; 22.4 nM with MCF7; 79.7 nM in the assay with NCI-H1975; 30.5 nM in the assay with MDA-MB-231. Also, the IC50 in assay [1] came to 702 nM.
On to `CN(CCc1c[nH]c2ccccc12)Cc1ccc(CCCNC(=O)/C=C/c2cccnc2)cc1`, for which the GI50 in the assay with HeLa stood at 250 nM; with U-937, 69.1 nM; in the assay on MCF7, 75.4 nM; in the assay with NCI-H1975, 224 nM; with MDA-MB-231, 84.7 nM. In addition, the half-inhibitory concentration (IC50) in assay [1] turned out to be 780 nM.
Turning to `CC(C)N(CCc1ccccc1)Cc1ccc(CCCCCNC(=O)/C=C/c2cccnc2)cc1`, the GI50 worked out at 19.6 nM in the assay with HeLa; 6.21 nM with U-937; 7.18 nM in the assay with MCF7; 61.3 nM in the assay on NCI-H1975; 10.1 nM with MDA-MB-231. Besides, in assay [1], the concentration for half-maximal inhibition (IC50) was 285 nM.
`CC(C)N(CCc1cccc(C(F)(F)F)c1)Cc1ccc(CCCCCNC(=O)/C=C/c2cccnc2)cc1`: the 50% growth inhibitory concentration (GI50) came to 15.2 nM with HeLa; 5.1 nM in the assay with U-937; 2.41 nM in the assay with MCF7; 26.2 nM with NCI-H1975; 6.92 nM with MDA-MB-231. Further, the IC50 in assay [1] worked out at 381 nM.
Turning to `COc1ccc(CCN(Cc2ccc(CCCCCNC(=O)/C=C/c3cccnc3)cc2)C(C)C)cc1`, the 50% growth inhibitory concentration (GI50) is 6.95 nM in the assay with HeLa; 2.12 nM in the assay with U-937; 1.38 nM with MCF7; 9.87 nM in the assay on NCI-H1975; 2.86 nM in the assay on MDA-MB-231. In assay [1], the 50% inhibitory concentration (IC50) was 54.8 nM.
On to `CC(C)N(CCc1ccc(F)cc1)Cc1ccc(CCCCCNC(=O)/C=C/c2cccnc2)cc1`, for which the 50% growth inhibitory concentration (GI50) amounted to 20.9 nM with HeLa; 7.67 nM in the assay with U-937; 7.37 nM in the assay with MCF7; 34.1 nM in the assay with NCI-H1975; 13.6 nM in the assay with MDA-MB-231. The IC50 in assay [1] worked out at 149 nM.
On to `CC(C)(C)OC(=O)N(CCc1c[nH]c2ccccc12)Cc1ccc(CCCNC(=O)/C=C/c2cccnc2)cc1`, for which the concentration for 50% growth inhibition (GI50) in the assay with HeLa worked out at 288 nM; in the assay on U-937 it was 54.3 nM; in the assay with MCF7, 85.5 nM; with NCI-H1975 it was 399 nM; with MDA-MB-231 it was 123 nM. For the same compound, the IC50 in assay [1] came to 715 nM.
As for `CCCN(CCc1c[nH]c2ccccc12)Cc1ccc(CCCNC(=O)/C=C/c2cccnc2)cc1`, the GI50 in the assay with HeLa was determined as 55.7 nM; in the assay with U-937, 28.1 nM; in the assay with MCF7, 23.8 nM; in the assay with NCI-H1975 it was 109 nM; in the assay on MDA-MB-231, 36 nM. Further, the IC50 in assay [1] is 544 nM.
Take `CC(C)N(CCc1ccsc1)Cc1ccc(CCCCCNC(=O)/C=C/c2cccnc2)cc1`: the GI50 with HeLa stood at 43.7 nM; with U-937, 14.8 nM; in the assay with MCF7 it was 8.47 nM; with NCI-H1975, 71.8 nM; in the assay with MDA-MB-231, 23.6 nM. The concentration for half-maximal inhibition (IC50) in assay [1] was 195 nM.
For the compound `O=C(/C=C/c1cccnc1)NCCCc1ccc(CN(CCO)CCc2c[nH]c3ccccc23)cc1`, the concentration for 50% growth inhibition (GI50) came to 69.4 nM in the assay with HeLa; 18.3 nM in the assay on U-937; 18.1 nM in the assay with MCF7; 107 nM with NCI-H1975; 31.4 nM in the assay with MDA-MB-231. Moreover, in assay [1], the half-inhibitory concentration (IC50) amounted to 181 nM.
Regarding `Cc1[nH]c2ccccc2c1CCN(Cc1ccc(CCCCCNC(=O)/C=C/c2cccnc2)cc1)C(C)C`, the GI50 in the assay with HeLa turned out to be 7.93 nM; with U-937 it was 1.58 nM; in the assay with MCF7, 1.67 nM; with NCI-H1975, 13.3 nM; in the assay on MDA-MB-231 it was 3.03 nM. Besides, in assay [1], the IC50 came to 120 nM.
`CC(C)N(CCc1c[nH]c2ccccc12)Cc1ccc(CNC(=O)/C=C/c2cccnc2)cc1`: the GI50 with HeLa came to 173 nM; in the assay with U-937 it was 77.9 nM; with MCF7 it was 75.1 nM; in the assay with NCI-H1975 it was 335 nM; in the assay with MDA-MB-231 it was 134 nM. Besides, the 50% inhibitory concentration (IC50) in assay [1] stood at 213 nM.
For the compound `O=C(/C=C/c1cccnc1)NCCCc1ccc(CNCCc2c[nH]c3ccccc23)cc1`, the concentration for 50% growth inhibition (GI50) was 405 nM with HeLa; 187 nM in the assay on U-937; 86.9 nM in the assay on MCF7; 963 nM in the assay with NCI-H1975; 358 nM with MDA-MB-231. Also, the concentration for half-maximal inhibition (IC50) in assay [1] worked out at 1410 nM.
Turning to `O=C(/C=C/c1cccnc1)NCCCCC1CCN(C(=O)c2ccccc2)CC1` [DAPORINAD], the 50% growth inhibitory concentration (GI50) with HeLa is 1.34 nM; with U-937, 0.36 nM; in the assay with MCF7, 0.29 nM; in the assay with NCI-H1975, 3.95 nM; with MDA-MB-231 it was 0.78 nM.
In the case of `CC(=O)O[C@H]1C(=O)[C@@]2(C)[C@H]([C@H](OC(=O)c3ccccc3)[C@]3(O)C[C@H](OC(=O)[C@H](O)[C@@H](NC(=O)c4ccccc4)c4ccccc4)C(C)=C1C3(C)C)[C@]1(OC(C)=O)CO[C@@H]1C[C@@H]2O` [PACLITAXEL], the GI50 in the assay on HeLa was 2.34 nM; in the assay on U-937, 2.12 nM; with MCF7, 4.38 nM; in the assay with NCI-H1975 it was 5.77 nM; in the assay with MDA-MB-231, 8.67 nM.
